Compound activity: PubChem BioAssay, Johns Hopkins Ion Channel Center
hERG rescue: hERG (human) protection from proarrhythmic block; CHO-hERG, FluxOR thallium flux, dofetilide IC70 present; activation (rescue from dofetilide block), less the hit threshold, % at 10 µM; actives 0.51% (n = 310,000); Q12809;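 active = activation above the mean of controls blocked by dofetilide plus 5 SD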;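 note: thallium influx through hERG after potassium depolarization seen as dye fluorescence rise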
KCNQ1 pot: potentiates or activates the human KCNQ1 potassium channel. P51787. CHO-K1 KCNQ1, thallium flux FluxOR fluorescence; hits give high values. B-score at 10 µM. actives 0.35% (n = 310,000). AID 2648;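 active = fluorescence ratio B-score, a plate-corrected score, at least three library SD, with initial intensity B-score within 5 SD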
Target sequence (P51787 whole entry, looked up): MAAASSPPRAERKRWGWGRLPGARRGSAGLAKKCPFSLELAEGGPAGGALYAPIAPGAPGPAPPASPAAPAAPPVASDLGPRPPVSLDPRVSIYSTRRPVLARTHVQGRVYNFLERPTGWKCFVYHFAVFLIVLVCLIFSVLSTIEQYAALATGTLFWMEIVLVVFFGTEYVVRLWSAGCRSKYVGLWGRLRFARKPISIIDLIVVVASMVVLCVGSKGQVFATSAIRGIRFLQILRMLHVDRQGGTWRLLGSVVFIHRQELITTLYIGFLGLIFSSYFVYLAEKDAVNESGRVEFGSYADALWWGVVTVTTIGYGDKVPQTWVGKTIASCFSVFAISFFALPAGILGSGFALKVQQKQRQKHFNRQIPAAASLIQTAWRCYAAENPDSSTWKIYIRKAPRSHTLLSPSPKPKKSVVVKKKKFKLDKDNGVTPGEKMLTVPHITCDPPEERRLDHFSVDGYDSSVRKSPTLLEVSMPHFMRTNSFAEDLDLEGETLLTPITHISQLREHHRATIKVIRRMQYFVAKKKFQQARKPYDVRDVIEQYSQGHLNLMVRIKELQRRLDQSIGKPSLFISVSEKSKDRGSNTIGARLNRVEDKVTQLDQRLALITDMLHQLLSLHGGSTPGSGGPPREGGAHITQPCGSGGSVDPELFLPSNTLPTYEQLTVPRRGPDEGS
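System: CHO-K1 cells stably expressing KCNQ1 / Medium: assay buffer for compound exposure, DMSO matched across wells / Reagent: thallium- and potassium-containing depolarizing buffer / Compound: one concentration, matched DMSO / Incubation: 20 min compound pretreatment at room temperature / Measured by: kinetic FluxOR fluorescence, 10 s baseline plus 110 s post-stimulus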
KCNK9 inh: inhibitors of human KCNK9 two-pore domain potassium channel. Q9NPC2. HEK293 KCNK9, FluxOR thallium flux fluorescence; hits give low values. B-score at 10 µM. actives 1.2% (n = 310,000). AID 488922;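 active = ratio B-score over 3 SD below the library mean, with starting fluorescence within 5 SD of its mean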;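 note: negative B-score means less thallium flux so channel inhibition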
Kir21 inh: blocks the mouse Kir2.1 inward-rectifier potassium channel; HEK293-Kir2.1, FluxOR thallium flux fluorescence; hits give low values; B-score at 10 µM; actives 0.85% (n = 310,000); AID 1672;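 active = fluorescence ratio B-score at or below minus 3 SD of library scores, with starting-brightness B-score within 2 SD, cut at about -4.2 in these data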;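 note: channel flux triggered by added potassium and thallium sulfate stimulus; B-score of peak minus minimum fluorescence over baseline after thallium stimulus; more negative B-score means stronger Kir2.1 block with less thallium influx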
KCNQ1 block: blocks the human KCNQ1 potassium channel. P51787. CHO-K1 KCNQ1, FluxOR thallium flux fluorescence; hits give high values. B-score at 10 µM. actives 1.3% (n = 310,000). AID 2642;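 active = compounds whose thallium flux B-score, printed positive for inhibition, exceeds three library SD while starting fluorescence stays within three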;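 note: channel opened by potassium depolarization with thallium stimulus after 20 min compound exposure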
KCNK3 inh: human KCNK3 channel inhibition, primary screen. O14649. CHO-KCNK3 thallium flux, FluxOR fluorescence; hits give low values. B-score at 10 µM. actives 0.84% (n = 340,000). AID 602410;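 active = B-score under library mean minus 4 SD, starting fluorescence ratio at most library mean plus 5 SD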;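 note: more negative B-score means stronger inhibition of thallium flux through KCNK3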
KCNK9 block conf: confirmation of human KCNK9 potassium channel inhibitors. AID 492992. HEK293 KCNK9 cells, FluxOR thallium flux fluorescence. actives 43% (n = 4,900). inhibition, % at 10 µM. shares compounds with KCNK9 inh;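 active = thallium signal inhibited by more than 5 SD of the compound-free buffer control wells, on both duplicate plates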
Kir2-1 spec: tests whether KCNK9 modulators also affect mouse Kir2.1; shares compounds with KCNK9 inh; Kir2.1 cells, FluxOR thallium flux fluorescence; inhibition, % at 10 µM; actives 4% (n = 4,900); AID 492993;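 active = thallium signal drop more than 5 SD beyond the mean of the no-compound control wells, seen in both duplicate plates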;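 note: signal is fluorescence rise after thallium addition divided by baseline fluorescence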
KCNK9 uninduced: second counter-screen for KCNK9 modulators: effect in non-induced cells; shares compounds with KCNK9 inh; non-induced KCNK9-HEK293, FluxOR thallium flux; inhibition, % at 10 µM; actives 40% (n = 4,900);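 active = thallium signal drop beyond 5 SD of the untreated control mean, on both duplicate plates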
Hits are given with their value; . = inactive; / = not tested or not shown. Sampled rows, rich in hits. Any-hit rate of the full collection: about 3.7%.

SMILES	hERG rescue	KCNQ1 pot	KCNK9 inh	Kir21 inh	KCNQ1 block	KCNK3 inh	KCNK9 block conf	Kir2-1 spec	KCNK9 uninduced
CCOC(=O)c1cccc(NC(=O)CSc2nnc(COc3ccccc3)n2CC)c1	.	.	.	.	.	.	/	/	/
O=C(O)/C(=C\c1ccccc1)c1ccccc1	.	.	.	.	.	.	/	/	/
Cc1ccc(CSCCNC(=O)CN(c2cc(C)ccc2C)S(C)(=O)=O)cc1	.	.	.	.	.	.	.	.	.
Clc1cc2c(c(CSc3nc4ccccc4n4cccc34)c1)OCOC2	.	.	.	.	.	.	/	/	/
COc1ccc(Nc2cc(Nc3ccccc3)ncn2)cc1	.	.	.	.	.	.	/	/	/
CC(C)CCCCCCCCCCCCC(=O)NCC(=O)NC1C(C)OC(Nc2ncnc3nc[nH]c23)C(O)C1O (stereo not drawn)	/	/	/	/	/	.	/	/	/
Cc1ccc(S(=O)(=O)N(C)C)cc1-n1c(SCC(=O)Nc2ccc(F)c(F)c2F)nc2ccccc2c1=O	.	.	-14	.	.	.	64%	.	40%
Cc1c(NS(=O)(=O)c2cc(C(=O)NCc3ccco3)cc(Cl)c2Cl)c(=O)n(-c2ccccc2)n1C	.	.	.	.	.	.	/	/	/
CC(Nc1cccc(C(=O)NC2CC2)c1)c1nnc(-c2ccccc2)o1 (stereo not drawn)	/	/	/	/	/	.	/	/	/
CN(CCc1ccccn1)C(=O)c1cc(COc2ccc(F)cc2F)on1	.	.	.	.	.	.	/	/	/
COc1ccc(-c2cc(C(F)(F)F)n3ncc(C(=O)N(C)Cc4ccccc4)c3n2)cc1	.	.	.	.	.	.	.	.	.
CCOc1ccccc1OCCOCCOc1ccccc1[N+](=O)[O-]	.	.	.	.	.	.	.	.	.
CCCCCCC(CC(=O)NCc1cccnc1)CC(=O)NCc1cccnc1	.	.	.	.	.	.	/	/	/
COc1cc(OC)cc(C(=O)Nc2ccc(S(=O)(=O)Nc3ccccn3)cc2)c1	.	.	.	.	.	.	/	/	/
Cc1cccc(N2CCN(S(=O)(=O)c3ccc4c(c3)CCCN4C(=O)C3CCC3)CC2)c1C	.	.	.	.	.	.	.	.	.
CCC(C)Sc1cccc(-c2nc3ccc(Cl)cn3c2NCc2ccccc2)c1 (stereo not drawn)	.	.	.	.	.	.	/	/	/
N/C(=N\OC(=O)c1cccc(Cn2cc(C(F)(F)F)ccc2=O)c1)c1ccc(Cl)cc1	.	.	-11.9	.	.	.	45.5%	.	.
C#CCN(C(=O)c1cc(COc2ccc(C)c(C)c2)on1)C1CCCCC1	.	.	.	.	6	.	.	.	.
Cc1ccc(S(=O)(=O)Nc2ccc(O)c3ncccc23)cc1	.	.	.	.	.	.	/	/	/
CCOc1ccc(CCNC(=O)CSC(=S)N2CCCC2)cc1OCC	.	.	.	.	.	.	/	/	/
O=C(c1cccc(C(F)(F)F)c1)C1CCCN(C(=O)CN2CCCC2=O)C1 (stereo not drawn)	.	.	.	.	.	.	/	/	/
Cc1c(NC(=S)NC(=O)c2sc3ccccc3c2Cl)cccc1C(=O)O	.	.	.	.	.	.	/	/	/
Cc1ccc(Cn2c(SCC(=O)N/N=C/c3ccc(C)o3)nc3ccccc32)cc1	.	.	-20.8	.	.	.	55.0%	.	41.0%
CCN(Cc1ccccc1)C(=O)Cn1cc(S(=O)(=O)NC)c(S(=O)(=O)NC)c1	.	.	.	.	.	.	/	/	/
O=C(NCC(c1ccco1)N1CCc2ccccc21)C(=O)Nc1ccc(F)cc1F (stereo not drawn)	.	.	-14	.	.	.	32%	.	27%
SMILES	hERG rescue	KCNQ1 pot	KCNK9 inh	Kir21 inh	KCNQ1 block	KCNK3 inh	KCNK9 block conf	Kir2-1 spec	KCNK9 uninduced
Cc1noc(NS(=O)(=O)c2ccc(NC(=O)Nc3ccc(Cl)c(Cl)c3)cc2)c1C	.	.	.	.	.	.	.	.	.
Cc1cc(C)nc(N(C#N)CCOc2ccc(Cl)cc2)n1	.	.	.	.	.	.	/	/	/
Cc1ccc(/C=N/N2CCN(Cc3cccc4ccccc34)CC2)s1	.	.	.	.	.	.	.	.	.
CCc1nnc(NS(=O)(=O)c2ccc(NCc3cc(Cl)cc(Cl)c3O)cc2)s1	.	.	.	.	.	.	.	.	.
O=C(CN1C(=O)NC2(CCCCCCC2)C1=O)NCc1ccc(Cl)cc1	/	/	/	/	/	.	/	/	/
COc1ccccc1NC(=O)C(C)OC(=O)CC1CCCCC1 (stereo not drawn)	/	/	/	/	/	.	/	/	/
BrC(/C=N/N1CCN(Cc2ccccc2)CC1)=C/c1ccccc1	.	.	.	.	.	.	.	.	.
Cc1ccc(-c2c(C(=O)N/N=C/c3c[nH]c4ccccc34)nnn2-c2nonc2N)cc1	.	.	.	.	.	.	/	/	/
CCOc1ccccc1N1CCN(C(=O)C2c3ccccc3Oc3ccccc32)CC1	.	.	-12	.	.	-9.3	45%	.	36%
O=C(CN(Cc1ccco1)C(=O)CNS(=O)(=O)c1ccc(F)cc1)NCc1ccccc1	.	.	.	.	.	.	/	/	/
O=C(Nc1ccc(Cl)cn1)c1cccc2c(Br)cccc12	.	.	-17	.	.	.	71%	.	42%
COc1ccc(CCNc2nc(C)nc3c2nnn3Cc2ccccc2)cc1	.	.	.	.	.	.	.	.	.
O=C1C(Cc2ccccc2)Nc2ncnc(N3CCc4ccccc4C3)c2N1Cc1ccc(Cl)cc1 (stereo not drawn)	.	.	-10	.	.	.	46%	.	36%
O=C(Nc1ccccc1)c1nc[nH]c1C(=O)N1CCN(c2ccccc2)CC1	/	/	/	/	/	.	/	/	/
CC(C)[C@H]1C(=O)Nc2ccccc2N1C(=O)N[C@@H](Cc1ccccc1)C(=O)N[C@@H](Cc1ccccc1)C(=O)O	.	.	.	.	.	.	/	/	/
COc1cc(C2C(C#N)=C(N)Oc3cc(N(C)C)ccc32)cc2c1OCO2 (stereo not drawn)	.	.	-8.64	.	.	.	33.5%	.	54.5%
CC(C)=CCC12Oc3cc(O)ccc3C1(O)Oc1cc3c(c(O)c1C2=O)C=CC(C)(C)O3 (stereo not drawn)	.	.	-8.26	.	.	/	.	.	24.5%
COc1cc(CN2CCc3c([nH]c4ccccc34)C2)cc(OC)c1	.	.	-8.1	-4.2	.	.	39%	.	.
C=C(C)Cn1c(C)cc(C)c(S(=O)(=O)c2cccc(C)c2)c1=O	.	.	-8.4	.	.	.	54%	44%	44%
